The values that follow come from ChEMBL document CHEMBL1949497, “Synthesis and antihormonal properties of novel 11β-benzoxazole-substituted steroids” (Bioorg Med Chem Lett, 2012).

Assay [1] has as its target T1, Glucocorticoid receptor (Homo sapiens, UniProt P04150).
T1 sequence (P04150 whole entry): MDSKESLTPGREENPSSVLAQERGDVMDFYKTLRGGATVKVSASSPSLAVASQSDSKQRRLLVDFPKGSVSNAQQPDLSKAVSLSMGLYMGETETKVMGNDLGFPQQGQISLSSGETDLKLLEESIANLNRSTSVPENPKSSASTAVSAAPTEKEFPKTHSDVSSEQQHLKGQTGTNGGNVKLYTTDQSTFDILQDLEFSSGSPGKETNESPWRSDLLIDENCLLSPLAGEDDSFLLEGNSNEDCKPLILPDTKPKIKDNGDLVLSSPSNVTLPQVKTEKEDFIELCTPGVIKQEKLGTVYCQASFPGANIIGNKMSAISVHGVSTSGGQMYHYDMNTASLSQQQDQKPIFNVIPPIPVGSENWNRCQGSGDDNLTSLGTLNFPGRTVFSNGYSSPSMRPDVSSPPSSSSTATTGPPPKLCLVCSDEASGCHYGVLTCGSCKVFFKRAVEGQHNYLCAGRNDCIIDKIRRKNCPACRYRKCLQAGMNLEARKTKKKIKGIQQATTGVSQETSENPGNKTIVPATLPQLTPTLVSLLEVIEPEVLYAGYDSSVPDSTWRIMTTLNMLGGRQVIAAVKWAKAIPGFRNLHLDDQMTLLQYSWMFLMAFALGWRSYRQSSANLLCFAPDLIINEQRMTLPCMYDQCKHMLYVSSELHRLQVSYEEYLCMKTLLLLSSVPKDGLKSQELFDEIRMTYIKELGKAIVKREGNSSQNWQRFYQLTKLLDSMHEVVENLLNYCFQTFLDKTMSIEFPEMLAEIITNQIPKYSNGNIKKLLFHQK
As to the kind of experiment: Antagonist activity at glucocorticoid receptor in human A549 cells assessed as inhibition of dexamethasone-induced transcription at GRE after 24 hrs by luciferase reporter gene assay. The class given is functional, cell-based.

Assay [2] deals with T2, Progesterone receptor (Homo sapiens, UniProt P06401).
T2 sequence (P06401 whole entry): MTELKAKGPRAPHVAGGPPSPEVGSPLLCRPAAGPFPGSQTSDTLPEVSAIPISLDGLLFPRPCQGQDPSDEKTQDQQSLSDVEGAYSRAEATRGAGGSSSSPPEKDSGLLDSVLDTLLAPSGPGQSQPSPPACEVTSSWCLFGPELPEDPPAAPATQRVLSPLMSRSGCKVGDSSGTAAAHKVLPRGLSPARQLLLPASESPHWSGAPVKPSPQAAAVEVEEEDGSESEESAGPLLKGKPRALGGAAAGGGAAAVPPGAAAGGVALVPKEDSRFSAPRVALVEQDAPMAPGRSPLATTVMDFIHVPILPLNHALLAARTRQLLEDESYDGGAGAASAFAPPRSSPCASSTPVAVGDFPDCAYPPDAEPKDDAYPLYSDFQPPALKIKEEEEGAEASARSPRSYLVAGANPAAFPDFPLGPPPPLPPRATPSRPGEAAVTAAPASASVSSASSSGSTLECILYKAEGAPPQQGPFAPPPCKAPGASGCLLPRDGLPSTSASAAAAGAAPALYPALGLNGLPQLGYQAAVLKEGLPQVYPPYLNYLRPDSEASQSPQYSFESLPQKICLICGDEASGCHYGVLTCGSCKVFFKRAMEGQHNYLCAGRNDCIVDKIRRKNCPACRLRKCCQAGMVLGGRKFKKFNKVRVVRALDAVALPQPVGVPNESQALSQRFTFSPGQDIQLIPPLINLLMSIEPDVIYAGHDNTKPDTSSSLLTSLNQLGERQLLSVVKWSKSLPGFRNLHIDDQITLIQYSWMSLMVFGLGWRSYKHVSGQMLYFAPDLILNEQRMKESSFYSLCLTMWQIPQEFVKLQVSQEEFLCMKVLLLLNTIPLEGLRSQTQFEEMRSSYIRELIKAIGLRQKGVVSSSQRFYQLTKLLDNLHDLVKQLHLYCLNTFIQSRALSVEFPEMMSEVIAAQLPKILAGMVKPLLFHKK
As to the kind of experiment: Antagonist activity at progesterone receptor in human T47D cells assessed as inhibition of progesterone-induced alkaline phosphatase activity after 24 hrs by luminescence based assay. Type of assay: functional, cell-based.

Assay [3] relates to T47D. As to the kind of experiment: Selectivity ratio of IC50 for progesterone receptor in human T47D cells to IC50 for glucocorticoid receptor in human A549 cells. The class given is cell-based. The gist of the method: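 Ratio calculated by dividing the IC50 from the T47D alkaline phosphatase assay by the IC50 from the A549 cell-based functional assay, with both measured in this work. It serves as an index of how well PR and GR antagonism are separated. Mifepristone was run alongside as the reference compound.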

For `CC#C[C@]1(O)CC[C@H]2[C@@H]3CCC4=CC(=O)CCC4=C3[C@@H](c3ccc4oc(C(F)(F)F)nc4c3)C[C@@]21C`, the values for the IC50 in assay [1] and in assay [2] were 61 nM and 85 nM, respectively. In addition, the Ratio IC50 in assay [3] came to 1.4.

`CC#C[C@]1(NC=O)CC[C@H]2[C@@H]3CCC4=CC(=O)CCC4=C3[C@@H](c3ccc4ocnc4c3)C[C@@]21C`: the results for the IC50 in assay [1] and in assay [2] were 60 nM and 41 nM, respectively. Further, the Ratio IC50 in assay [3] came out at 0.7.

On to `CC#C[C@]1(O)CC[C@H]2[C@@H]3CCC4=CC(=O)CCC4=C3[C@@H](c3ccc4oc(CC)nc4c3)C[C@@]21C`, for which the IC50 in assay [1] came out at 13 nM; in assay [2], 65 nM. Besides, the Ratio IC50 in assay [3] worked out at 5.

For the molecule `CC#C[C@]1(NC=O)CC[C@H]2[C@@H]3CCC4=CC(=O)CCC4=C3[C@@H](c3ccc4oc(C(F)(F)F)nc4c3)C[C@@]21C`, the IC50 in assay [1] amounted to 142 nM; in assay [2] it was 46 nM. In assay [3], the Ratio IC50 is 0.3.

Regarding `CC#C[C@]1(O)CC[C@H]2[C@@H]3CCC4=CC(=O)CCC4=C3[C@@H](c3ccc4ocnc4c3)C[C@@]21C`, the values for the 50% inhibitory concentration (IC50) in assay [1] and in assay [2] were 45 nM and 101 nM, respectively. The Ratio IC50 in assay [3] was 2.2.

As to `CC#C[C@]1(O)CC[C@H]2[C@@H]3CCC4=CC(=O)CCC4=C3[C@@H](c3ccc(N(C)C)cc3)C[C@@]21C`, the Ratio IC50 in assay [3] amounted to 0.9.

Regarding `CC#C[C@]1(O)CC[C@H]2[C@@H]3CCC4=CC(=O)CCC4=C3[C@@H](c3ccc4oc(C)nc4c3)C[C@@]21C`, the IC50 was determined as 23 nM in assay [1] and 35 nM in assay [2]. The Ratio IC50 in assay [3] came to 1.5.
